{
  "source": "ChEMBL document CHEMBL3769384",
  "about": "“Discovery of Tetrahydropyrazolopyridine as Sphingosine 1-Phosphate Receptor 3 (S1P3)-Sparing S1P1 Agonists Active at Low Oral Doses” (J Med Chem, 2016)",
  "key": {"[1]": {"assay": "Passive permeability from apical to basolateral side in MDCK2-MDR1 cells after 90 mins by LC-MS/MS analysis", "format": "ADME, cell-based, Canis lupus familiaris, MDCK-II", "conditions": "dog, MDCK-MDR1; read-out: permeability; call rule not given here", "summary_of_the_method": "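MDCKII-MDR1 monolayers used 3-4 days after seeding on inserts. Apical FaSSIF at pH 5.5 or 7.4; basolateral DMEM pH 7.4 with 1% HSA. Both sides contained 2 µM GF120918 and were preincubated 30 min. A→B transport measured in triplicate after 90 min at 37°C with shaking.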"}, "[2]": {"test_system": "Hepatocyte", "assay": "Intrinsic clearance in Sprague-Dawley rat hepatocytes at 0.5 uM after 2 hrs by LC-MS/MS analysis", "format": "ADME, cell-based", "summary_of_the_method": "(§1)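 Compound at 0.5 µM incubated with pooled cryopreserved hepatocytes (0.7 million cells/mL) in Williams Medium E at 37°C under CO2/O2. Supernatants analysed by LC-MS/MS. CLi was derived from a first-order rate constant, scaled with 1.2x10^8 cells/g liver (human, rat, mouse) or 2.4x10^8 cells/g liver (dog).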"}, "[3]": {"biological_target": "Cytochrome P450 3A4 (Homo sapiens, UniProt P08684)", "sequence (P08684 whole entry)": "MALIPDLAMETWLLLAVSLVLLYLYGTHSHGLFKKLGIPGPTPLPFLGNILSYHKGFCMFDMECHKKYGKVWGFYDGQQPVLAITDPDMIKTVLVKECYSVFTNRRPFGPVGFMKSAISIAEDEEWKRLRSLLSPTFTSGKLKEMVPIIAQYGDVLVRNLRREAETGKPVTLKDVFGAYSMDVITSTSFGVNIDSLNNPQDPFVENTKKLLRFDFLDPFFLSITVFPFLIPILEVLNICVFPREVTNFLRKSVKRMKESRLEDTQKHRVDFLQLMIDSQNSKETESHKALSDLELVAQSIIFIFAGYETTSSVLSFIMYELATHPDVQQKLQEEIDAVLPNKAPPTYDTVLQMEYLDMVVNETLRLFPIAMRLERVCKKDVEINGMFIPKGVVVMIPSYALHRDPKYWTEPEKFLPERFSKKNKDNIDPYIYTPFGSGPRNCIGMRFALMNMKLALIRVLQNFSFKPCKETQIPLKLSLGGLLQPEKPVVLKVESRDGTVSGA", "assay": "Inhibition of human CYP3A4 coexpressed in Escherichia coli with human NADPH reductase using midazolam as substrate at 0.1 to 100 uM by fluorescence assay", "format": "ADME", "conditions": "TDE = time-dependent effect"}, "[4]": {"biological_target": "Sphingosine 1-phosphate receptor 3 (Homo sapiens, UniProt Q99500)", "sequence (Q99500 whole entry)": "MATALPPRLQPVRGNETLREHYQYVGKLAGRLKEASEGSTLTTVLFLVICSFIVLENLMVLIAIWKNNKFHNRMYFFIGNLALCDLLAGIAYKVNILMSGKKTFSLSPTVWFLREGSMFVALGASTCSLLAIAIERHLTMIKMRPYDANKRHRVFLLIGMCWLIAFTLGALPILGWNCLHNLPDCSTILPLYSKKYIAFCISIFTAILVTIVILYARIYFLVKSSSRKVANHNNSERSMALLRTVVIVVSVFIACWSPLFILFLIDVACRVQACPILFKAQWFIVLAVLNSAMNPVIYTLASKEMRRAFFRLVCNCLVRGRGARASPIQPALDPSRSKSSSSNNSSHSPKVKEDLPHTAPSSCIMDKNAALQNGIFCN", "assay": "Agonist activity at human S1P3 receptor expressed in RBL cells by [35S]GTP-gammaS accumulation assay", "format": "cell-based", "summary_of_the_method": "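Sucrose-gradient-purified RBL S1P3 membranes (0.44 µg/well) precoupled 30 min on ice to WGA SPA beads with 2 µg/well saponin in HEPES/MgCl2/NaCl buffer pH 7.4. 5 µM GDP final and 0.3 nM [35S]GTPγS final added, then dispensed onto compound in DMSO. Read by scintillation proximity after 3 h at room temperature.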"}, "[5]": {"biological_target": "Sphingosine 1-phosphate receptor 1 (Homo sapiens, UniProt P21453)", "sequence (P21453 whole entry)": "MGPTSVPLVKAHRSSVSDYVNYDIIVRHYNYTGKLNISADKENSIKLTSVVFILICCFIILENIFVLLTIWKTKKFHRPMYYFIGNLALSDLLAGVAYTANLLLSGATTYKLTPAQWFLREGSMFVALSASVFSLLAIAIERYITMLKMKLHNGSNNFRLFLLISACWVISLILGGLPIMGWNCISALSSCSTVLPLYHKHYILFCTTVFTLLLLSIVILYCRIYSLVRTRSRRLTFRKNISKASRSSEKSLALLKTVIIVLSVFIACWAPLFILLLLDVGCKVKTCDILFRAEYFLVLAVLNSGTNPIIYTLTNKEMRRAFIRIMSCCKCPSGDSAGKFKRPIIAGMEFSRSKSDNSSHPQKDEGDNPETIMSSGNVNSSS", "assay": "Agonist activity at human S1P1 receptor expressed in RH7777 cells by [35S]GTP-gammaS accumulation assay", "format": "cell-based", "summary_of_the_method": "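RH7777 S1P1 membranes (1.5 µg/well) precoupled 30 min on ice to WGA SPA beads in 20 mM HEPES, 10 mM MgCl2, 100 mM NaCl, pH 7.4, with 10 µM GDP and 90 µg/mL saponin (final). 0.5 nM [35S]GTPγS final added to compound; plates read immediately by scintillation proximity.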"}, "[6]": {"assay": "Fraction unbound in beagle dog blood after 4 hrs by LC-MS/MS analysis", "format": "ADME, tissue-based, Canis lupus familiaris", "summary_of_the_method": "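Fresh blood (CD rat, CD1 mouse, Beagle dog, single human donor) spiked at 1000 ng/mL and dialysed against PBS by rapid equilibrium dialysis for 4 h at 37°C. Matrix-matched LC-MS/MS; unbound fraction taken from the buffer/blood peak area ratio.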"}, "[7]": {"test_system": "Hepatocyte", "assay": "Intrinsic clearance in CD1 mouse hepatocytes at 0.5 uM after 2 hrs by LC-MS/MS analysis", "format": "ADME, cell-based", "summary_of_the_method": "as §1"}, "[8]": {"biological_target": "Sphingosine 1-phosphate receptor 5 (Homo sapiens, UniProt Q9H228)", "sequence (Q9H228 whole entry)": "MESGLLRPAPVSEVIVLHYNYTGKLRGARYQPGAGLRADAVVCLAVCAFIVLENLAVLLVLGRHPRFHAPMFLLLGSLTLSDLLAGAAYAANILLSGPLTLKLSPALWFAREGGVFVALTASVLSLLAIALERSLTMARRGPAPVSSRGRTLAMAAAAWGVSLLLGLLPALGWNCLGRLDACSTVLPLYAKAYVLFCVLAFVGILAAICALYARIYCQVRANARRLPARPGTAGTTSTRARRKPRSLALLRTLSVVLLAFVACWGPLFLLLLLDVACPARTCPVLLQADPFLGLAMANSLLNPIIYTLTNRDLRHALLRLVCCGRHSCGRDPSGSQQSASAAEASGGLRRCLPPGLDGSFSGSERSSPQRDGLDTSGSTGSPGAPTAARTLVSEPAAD", "assay": "Agonist activity at human S1P5 receptor expressed in CHO-K1 cells by aequorin calcium accumulation assay", "format": "functional, cell-based", "summary_of_the_method": "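CHO-K1 aequorin lines revived in DMEM F12 with 10% charcoal-stripped FBS, recovered 30 min at 37°C, then loaded 18-24 h at room temperature in the dark with 5 µM coelenterazine at 2.5x10^6 cells/mL. Cells were added at 1x10^5/well to compound, and flash luminescence was recorded immediately.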"}, "[9]": {"assay": "Activation of CYP1A (unknown origin)", "format": "ADME", "conditions": "human"}, "[10]": {"biological_target": "Sphingosine 1-phosphate receptor 2 (Homo sapiens, UniProt O95136)", "sequence (O95136 whole entry)": "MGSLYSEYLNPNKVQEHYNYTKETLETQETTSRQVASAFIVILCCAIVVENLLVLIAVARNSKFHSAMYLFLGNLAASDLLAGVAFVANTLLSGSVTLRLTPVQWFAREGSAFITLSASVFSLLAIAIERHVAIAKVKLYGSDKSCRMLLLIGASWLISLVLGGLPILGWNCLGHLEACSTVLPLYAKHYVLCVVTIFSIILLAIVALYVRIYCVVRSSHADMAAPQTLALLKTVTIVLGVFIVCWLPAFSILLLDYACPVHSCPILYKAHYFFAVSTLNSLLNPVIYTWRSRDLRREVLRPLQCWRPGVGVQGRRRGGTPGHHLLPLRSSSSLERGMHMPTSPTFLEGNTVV", "assay": "Agonist activity at human S1P2 receptor expressed in Saccharomyces cerevisiae after 24 hrs by reporter gene assay", "summary_of_the_method": "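S. cerevisiae with integrated S1P2 under the GPD promoter, seeded at 0.02 OD600 in histidine-free minimal medium with 5 mM 3-aminotriazole and 100 µM fluorescein-di-(β-D-glucopyranoside). Agonist-driven growth was read as fluorescein fluorescence (ex 485/em 535 nm) after 24 h at 30°C.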"}},
  "data": [
    {"smiles": "Cc1c2c(nn1-c1nnc(-c3ccc(OC(C)C)c(Cl)c3)s1)CCN(CCC(=O)O)C2", "values": [
      {"measurement": "Papp A→B at 1.5 h", "setting": "[1]", "result": 14.7, "unit": "×10⁻⁶ cm/s"},
      {"measurement": "CLH", "setting": "[2]", "result": 3.2, "unit": "mL/min/g"},
      {"measurement": "inhibition (INH)", "setting": "[3]", "result": "tde"},
      {"measurement": "EC50", "setting": "[4]", "result": "> 31600", "unit": "nM"},
      {"measurement": "EC50", "setting": "[5]", "result": 6.31, "unit": "nM"},
      {"measurement": "fraction unbound at 4 h", "setting": "[6]", "result": 0.011},
      {"measurement": "CLH", "setting": "[7]", "result": "< 0.85", "unit": "mL/min/g"},
      {"measurement": "EC50", "setting": "[8]", "result": 16.6, "unit": "nM"},
      {"measurement": "Activity", "setting": "[9]", "result": "Not Active"},
      {"measurement": "EC50", "setting": "[10]", "result": "> 31600", "unit": "nM"}
    ]}
  ]
}
